Common to all, as to format: functional, organism-based
Assay [1] concerns Sinapis alba. The assay can be described thus: Phytotoxic activity against Sinapis alba assessed as inhibition of hypocotyl growth at 22 +/-2 degC after 72 hr. Summed up: (§1)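 Test solutions were made in 90% methanol and applied to filter paper in Petri dishes, with a methanol-only control. Concentrations ranged from 1 to 5000 or 10000 µmol, depending on the compound. After 72 h incubation, root and hypocotyl lengths were measured on at least three replicate plates per concentration. Percentage influence was calculated relative to a distilled-water control, and EC50 (µM) was reported with R2.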

The subject of assay [2] is Lolium perenne. Put plainly: Phytotoxic activity against Lolium perenne (perennial ryegrass) assessed as inhibition of root growth at 22 +/-2 degC after 72 hr. A digest of the protocol:
as §1

The subject of assay [3] is Amaranthus retroflexus. Put plainly: Phytotoxic activity against Amaranthus retroflexus assessed as inhibition of hypocotyl growth at 22 +/-2 degC after 72 hr. A digest of the protocol:
as §1

Assay [4] concerns Achillea millefolium. Put plainly: Phytotoxic activity against Achillea millefolium assessed as inhibition of hypocotyl growth at 22 +/-2 degC after 72 hr. Summed up:
as §1

Assay [5] relates to Echinochloa crus-galli. The assay can be described thus: Phytotoxic activity against Echinochloa crus-galli (barnyard grass) assessed as inhibition of hypocotyl growth at 22 +/-2 degC after 72 hr. Summed up:
as §1

For assay [6], the system named is Sinapis alba. The assay can be described thus: Phytotoxic activity against Sinapis alba assessed as inhibition of root growth at 22 +/-2 degC after 72 hr. A digest of the protocol: as §1
Assay [7] deals with Trifolium repens. Put plainly: Phytotoxic activity against Trifolium repens assessed as inhibition of hypocotyl growth at 22 +/-2 degC after 72 hr. A digest of the protocol:
as §1

The test system of assay [8] is Echinochloa crus-galli. The assay can be described thus: Phytotoxic activity against Echinochloa crus-galli (barnyard grass) assessed as inhibition of root growth at 22 +/-2 degC after 72 hr. A digest of the protocol:
as §1

In assay [9] the test system is Amaranthus retroflexus. The assay can be described thus: Phytotoxic activity against Amaranthus retroflexus assessed as inhibition of root growth at 22 +/-2 degC after 72 hr. Summed up:
as §1

Assay [10] relates to Plantago lanceolata. Put plainly: Phytotoxic activity against Plantago lanceolata assessed as inhibition of hypocotyl growth at 22 +/-2 degC after 72 hr. A digest of the protocol:
as §1

The subject of assay [11] is Plantago lanceolata. Put plainly: Phytotoxic activity against Plantago lanceolata assessed as inhibition of root growth at 22 +/-2 degC after 72 hr. Summed up: as §1
Assay [12] relates to Trifolium repens. The assay can be described thus: Phytotoxic activity against Trifolium repens assessed as inhibition of root growth at 22 +/-2 degC after 72 hr. Summed up:
as §1

Assay [13] deals with Achillea millefolium. Put plainly: Phytotoxic activity against Achillea millefolium assessed as inhibition of root growth at 22 +/-2 degC after 72 hr. Summed up:
as §1

Assay [14] relates to Lolium perenne. The assay can be described thus: Phytotoxic activity against Lolium perenne (perennial ryegrass) assessed as inhibition of hypocotyl growth at 22 +/-2 degC after 72 hr. Summed up: as §1

One may read the EC50 as the concentration needed to bring the measured effect to its halfway point. In the case of `Oc1cc(O)c2c(c1)O[C@H](c1ccc(O)c(O)c1)[C@@H](O)C2` [CIANIDANOL], the EC50 in assay [1] is 780 µM; in assay [2], 377 µM; in assay [3], 9300 µM; in assay [4], 527 µM; in [5] it was 148 µM; in [6] it was 445 µM. In addition, the EC50 in assay [7] is 169 µM; in assay [8] it was 362 µM; in [9], 2830 µM; in assay [10], 360 µM; in [11], 55 µM; in assay [12], 433 µM. Besides, the values for the EC50 in [13] and in assay [14] were 472 µM and 120 µM, respectively.

On to `O=c1c(O[C@@H]2O[C@H](CO)[C@@H](O)[C@H](O)[C@H]2O)c(-c2ccc(O)c(O)c2)oc2cc(O)cc(O)c12` [ISOQUERCETIN], for which the EC50 in assay [1] stood at 9560 µM; in assay [2] it was 90100 µM; in [5] it was 35200 µM; in [6] it was 5910 µM; in assay [8], 89100 µM; in assay [10], 37100 µM. The EC50 came out at 54600 µM in [11] and 33800 µM in assay [14].

For `O=c1c(O)c(-c2ccc(O)c(O)c2)oc2cc(O)cc(O)c12` [QUERCETIN], the EC50 was found to be 12800 µM in assay [1], 273 µM in [2], 7050 µM in [6] and 183 µM in [14].
